# Assay results pooled from the literature.
# Target: Cytoplasmic tyrosine-protein kinase BMX (BMX, Homo sapiens, UniProt P51813)
# One construct used (P51813 1-675): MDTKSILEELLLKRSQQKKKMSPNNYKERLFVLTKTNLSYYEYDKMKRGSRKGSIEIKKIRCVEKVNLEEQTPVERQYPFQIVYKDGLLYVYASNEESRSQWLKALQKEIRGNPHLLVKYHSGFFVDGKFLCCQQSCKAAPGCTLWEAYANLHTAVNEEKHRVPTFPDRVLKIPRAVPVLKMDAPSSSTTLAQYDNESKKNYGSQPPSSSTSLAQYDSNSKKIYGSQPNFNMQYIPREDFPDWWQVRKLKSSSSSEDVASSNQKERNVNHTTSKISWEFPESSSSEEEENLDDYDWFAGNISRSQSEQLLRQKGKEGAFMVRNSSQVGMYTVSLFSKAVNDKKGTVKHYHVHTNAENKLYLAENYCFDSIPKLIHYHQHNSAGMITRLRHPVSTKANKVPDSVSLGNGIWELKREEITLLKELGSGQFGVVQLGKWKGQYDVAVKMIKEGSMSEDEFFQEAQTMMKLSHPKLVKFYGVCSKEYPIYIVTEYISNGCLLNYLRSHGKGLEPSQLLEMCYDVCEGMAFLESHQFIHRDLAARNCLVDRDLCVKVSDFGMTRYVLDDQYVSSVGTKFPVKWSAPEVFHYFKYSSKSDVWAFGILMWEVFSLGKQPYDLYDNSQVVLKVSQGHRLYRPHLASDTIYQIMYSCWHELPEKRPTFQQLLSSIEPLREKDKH
Compound,effect on,method,concentration,remaining binding [%]
CCCOc1ccc([C@H]2[C@H](C(=O)O)[C@@H](c3ccc4c(c3)OCO4)CN2CC(=O)Nc2c(CC)cccc2CC)cc1,cell-free assay,competition with immobilised ligand,1 µM,100
O=C(NCCCN1CCOCC1)c1ccc(Nc2ncc(Cl)c(-c3ccc(Cl)s3)n2)cc1,binding,competition with immobilised ligand,1 µM,89
CCOCCn1cc(C(=O)Nc2ccc(-n3nc(-c4cccnc4)cc3C(F)(F)F)cn2)ccc1=O,cell-free assay,competition with immobilised ligand,1 µM,84
C[C@@H]1CCN(c2nccc(-c3cnn4ncccc34)n2)C1,binding,,1 µM,100
c1cncc(-c2cccc(Nc3nccc(NC4CCCCC4)n3)c2)c1,binding,competition with immobilised ligand,10 µM,82
O=C(Nc1c[nH]nc1C(=O)NC1CCNCC1)c1cc(F)cc(F)c1,binding,competition with immobilised ligand,1 µM,100
O=C(NCCCN1CCOCC1)c1ccc(Nc2nccc(-c3cc4ccccc4s3)n2)cc1,binding,competition with immobilised ligand,1 µM,100
CN(C)c1nccc(-c2cnc3ncccn23)n1,binding,,1 µM,100
FC(F)(F)Oc1cccc(-c2cnc3ccc(-c4ccncc4)nn23)c1,cell-free assay,competition with immobilised ligand,5 µM,86
Cc1cnc(Nc2ccc(C(=O)N3CCC(N4CCCC4)CC3)cc2)nc1-c1cc2ccccc2s1,binding,competition with immobilised ligand,1 µM,75
Cc1cc(-n2nc(Cc3cc(F)cc(C(F)(F)F)c3)nc2C)ccc1C(N)=O,cell-free assay,competition with immobilised ligand,1 µM,100
COc1ccnn2ncc(-c3ccnc(N(C)C)n3)c12,binding,,1 µM,100
C[C@H](c1cccc(C#N)c1)n1cc(Cl)cc(C(N)=O)c1=N,cell-free assay,competition with immobilised ligand,1 µM,77
COc1cnc(Nc2cccc(S(N)(=O)=O)c2)nc1N1CCN(c2ccccc2)CC1,binding,competition with immobilised ligand,1 µM,93
CN1CCN(c2cnc3c(C4CCN(C(=O)c5ccc(OC(F)(F)F)cc5N)CC4)ncnc3c2)CC1,cell-free assay,competition with immobilised ligand,1 µM,100
F[C@@H]1CCN(c2nccc(-c3cnn4ncccc34)n2)C1,binding,,1 µM,83
C=CC(=O)N1CCC(C(=O)NCC(=O)N2CCN(c3nc(-c4cnc(N)nc4C(F)F)nc(N4CCOCC4)n3)CC2)CC1,binding,competition with immobilised ligand,1 µM,99
c1cnn2ncc(-c3ccnc(N4CCC45COC5)n3)c2c1,binding,,1 µM,90
O=C(N1CCS(=O)(=O)CC1)N1C[C@H](c2ccc(OC(F)(F)F)cc2)C[C@H](c2nc(C3CC3)no2)C1,cell-free assay,competition with immobilised ligand,1 µM,100
N[C@@H]1CCN(c2nccc(-c3cnn4ncccc34)n2)C1,binding,,1 µM,97
Nc1ncc2c(n1)-c1c([nH]c3ccc(C#CC4CC4)cc13)CCCC2,binding,competition with immobilised ligand,1 µM,86
